ChEMBL document CHEMBL4130571, “(+)- and (-)-Ecarlottones, Uncommon Chalconoids from Fissistigma latifolium with Pro-Apoptotic Activity” (J Nat Prod, 2017)
pKi: −log10 of the molar value. Calls of active or inactive are those of the source. The calls are words filed in the database; no cut-off is given here.

Legend:
Bcl-xL/BAK = Bcl-xL/BAK (Homo sapiens, UniProt Q07817); experiment: Inhibition of His-tagged Bcl-xL (unknown origin)/5-carboxyfluorescein-labeled Bak (unknown origin) protein protein interaction after 1 hr by fluorescence polarization assay
Procedure, shortened: (§1)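 Competition FP assay displacing a fluorescent-tagged BH3-domain probe (Bak peptide for Bcl-xL, Bid peptide for Mcl-1). Run in triplicate, with reference BH3-mimetic positive controls.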

[1] = molecular target: Induced myeloid leukemia cell differentiation protein Mcl-1/BH3-interacting domain death agonist (Homo sapiens, UniProt Q07820); experiment: Inhibition of His-tagged MCL1 (unknown origin)/5-carboxyfluorescein-labeled Bid (unknown origin) protein protein interaction after 1 hr by fluorescence polarization assay; procedure, shortened: as §1
KB = experiment: Cytotoxicity against human KB cells up to 10 uM; type: functional, cell-based
HUVEC (Homo sapiens) = experiment: Cytotoxicity against HUVEC cells up to 10 uM

Chain of Bcl-xL/BAK (Q07817 whole entry): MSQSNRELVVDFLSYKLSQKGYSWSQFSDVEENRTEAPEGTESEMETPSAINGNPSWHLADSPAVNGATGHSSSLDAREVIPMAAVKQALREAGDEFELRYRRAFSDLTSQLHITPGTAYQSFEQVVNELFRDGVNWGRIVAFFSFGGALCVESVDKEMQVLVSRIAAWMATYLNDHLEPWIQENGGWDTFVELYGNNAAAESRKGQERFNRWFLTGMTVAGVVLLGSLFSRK
Chain of Bcl-xL/BAK (Q16611 whole entry, further chain): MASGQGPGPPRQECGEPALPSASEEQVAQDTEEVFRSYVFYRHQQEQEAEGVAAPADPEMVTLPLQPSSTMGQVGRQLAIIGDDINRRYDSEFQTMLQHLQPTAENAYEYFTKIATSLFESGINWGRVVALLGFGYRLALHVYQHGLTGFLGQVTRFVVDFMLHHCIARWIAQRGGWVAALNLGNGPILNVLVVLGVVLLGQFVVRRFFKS
Chain of Induced myeloid leukemia cell differentiation protein Mcl-1/BH3-interacting domain death agonist (Q07820 whole entry, the tested form may be a part): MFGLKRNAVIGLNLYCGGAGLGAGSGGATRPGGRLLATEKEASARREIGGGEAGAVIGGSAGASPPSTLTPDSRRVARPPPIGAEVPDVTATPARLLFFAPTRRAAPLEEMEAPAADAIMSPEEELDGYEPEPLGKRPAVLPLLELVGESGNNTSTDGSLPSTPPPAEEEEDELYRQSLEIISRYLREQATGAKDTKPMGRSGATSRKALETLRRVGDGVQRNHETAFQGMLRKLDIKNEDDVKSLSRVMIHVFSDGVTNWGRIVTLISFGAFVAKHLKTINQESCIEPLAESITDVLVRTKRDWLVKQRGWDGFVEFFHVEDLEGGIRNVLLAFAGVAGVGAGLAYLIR
Chain of Induced myeloid leukemia cell differentiation protein Mcl-1/BH3-interacting domain death agonist (P55957 whole entry, further chain, the tested form may be a part): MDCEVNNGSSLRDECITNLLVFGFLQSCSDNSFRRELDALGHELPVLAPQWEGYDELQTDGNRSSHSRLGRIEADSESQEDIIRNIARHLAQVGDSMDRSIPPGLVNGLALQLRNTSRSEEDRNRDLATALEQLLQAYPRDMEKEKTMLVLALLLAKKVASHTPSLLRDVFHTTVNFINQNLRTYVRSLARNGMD

SMILES | pKi (Bcl-xL/BAK) | pKi [1] | Activity (KB) | Activity (HUVEC (Homo sapiens))
COC1=C(O)C(=O)/C(=C(\O)[C@@H]2CC=C(CCC=C(C)C)C[C@H]2c2ccccc2)C(=O)C1=O | 5.32 | 5.62 | inactive | inactive
CC(C)=CCCC1=CCC(C(=O)O)C(c2ccccc2)C1 (racemic) | < 4.64 | < 4.48 | inactive | inactive
COc1c(O)c2c(c(O)c1OC)C(=O)C[C@H](c1ccccc1)O2 | < 4.64 | < 4.48 | inactive | inactive
COC1=C(OC)C(=O)C2=C(O[C@@H](c3ccccc3)CC2=O)C1=O | < 4.64 | < 4.48 | inactive | inactive
COc1cc(/C=C/c2ccccc2)oc(=O)c1 [DESMETHOXYYANGONIN] | < 4.64 | < 4.48 | inactive | inactive
CC(=O)C1CC=C(CCC=C(C)C)CC1c1ccccc1 (racemic) | < 4.64 | < 4.48 | inactive | inactive
COC1=C(O)C(=O)/C(=C(\O)C2CC=C(CCC=C(C)C)CC2c2ccccc2)C(=O)C1=O (racemic) | 4.76 | 5.51 | inactive | inactive
CC(=O)C1CC(CCC=C(C)C)=CCC1c1ccccc1 (racemic) | < 4.64 | < 4.48 | inactive | inactive
COC1=C(O)C(=O)/C(=C(\O)[C@H]2CC=C(CCC=C(C)C)C[C@@H]2c2ccccc2)C(=O)C1=O | < 4.64 | 5.13 | inactive | inactive
CC(C)=CCC[C@H](C)[C@@H]1C=C[C@]2(C(=O)O)[C@@H](CC(C)=C[C@H]2/C=C(\C)C2CCC(C(=O)O)CC2)C1 (some centres not stated) | 5.59 | – | – | –
